We go through 41 compounds from ChEMBL document CHEMBL1128515, “Cardioselective anti-ischemic ATP-sensitive potassium channel openers. 3. Structure-activity studies on benzopyranyl cyanoguanidines: modification of the cyanoguanidine portion” (J Med Chem, 1995).

As usually defined, the EC25 is the concentration at which the effect reaches the 25% level. In general, IC50 refers to the concentration at which inhibition is half-maximal.

Holding throughout (format): functional
The species named for test [1] is Rattus norvegicus. Put plainly: Concentration necessary for increase in time to contracture by 25% in the globally ischemic rat hearts. The procedure, abridged: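 Isolated rat hearts, perfused and then made globally ischemic. The EC25 is the concentration giving a 25% increase in time to onset of contracture. Time to contracture is the time during total global ischemia for end-diastolic pressure to rise 5 mmHg above baseline.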

The species entered for test [2] is Rattus norvegicus. As to the kind of experiment: Ratio of the concentration increasing time to contracture by 25% (EC25) in rat heart and concentration showing vasorelaxant potency (IC50) in rat aorta. The procedure, abridged:
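Cardiac selectivity index: the ratio of vasorelaxant potency (IC50 for relaxing methoxamine-contracted rat aorta) to anti-ischemic potency (EC25 for increasing time to contracture in globally ischemic isolated perfused rat hearts).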

The species named for test [3] is Rattus norvegicus. As to the kind of experiment: Tested for the vasorelaxant potency in methoxamine contracted rat aorta. The procedure, abridged:
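Rat aortic tissue contracted with methoxamine. The IC50 is the concentration producing relaxation.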

The species named for test [4] is Rattus norvegicus. Put plainly: Concentration necessary for increase in time to contracture at a concentration of 10 uM in ischemic rat hearts.

For the compound `Cc1ccc(N/C(=N/[C@@H]2c3cc(C#N)ccc3OC(C)(C)[C@H]2O)NC#N)cc1`, the EC25 in the test filed under Rattus norvegicus [1] stood at 1.6 µM. Also, in the test filed under Rattus norvegicus [2], the Ratio is 0.6. The compound also came in with an IC50 in the test listed under Rattus norvegicus [3] of 2.7 µM.
For `Cc1cccc(N/C(=N/[C@@H]2c3cc(C#N)ccc3OC(C)(C)[C@H]2O)NC#N)c1`, in the test listed under Rattus norvegicus [1], the EC25 was 2.7 µM.
`COC(=O)c1cccc(N/C(=N/[C@@H]2c3cc(C#N)ccc3OC(C)(C)[C@H]2O)NC#N)c1`: the IC50 in the test filed under Rattus norvegicus [3] was 4.1 µM.
For `CC1(C)Oc2ccc(C#N)cc2[C@@H](/N=C(\NC#N)Nc2cccc(C(F)(F)F)c2)[C@@H]1O`, the EC25 in the test filed under Rattus norvegicus [1] was 5.3 µM. Further, in the test listed under Rattus norvegicus [2], the Ratio is on record as 3.3. Further, the midpoint of inhibition in the test listed under Rattus norvegicus [3], the IC50, lay at 1.6 µM.
Turning to `CC(=O)c1ccc(N/C(=N/[C@@H]2c3cc(C#N)ccc3OC(C)(C)[C@H]2O)NC#N)cc1`, the EC25 in the test listed under Rattus norvegicus [1] was 52 µM. The Ratio in the test filed under Rattus norvegicus [2] is 2.5. The same compound gave a concentration for half-maximal inhibition (IC50) in the test filed under Rattus norvegicus [3] of 21 µM.
`CC1(C)Oc2ccc(C#N)cc2[C@@H](n2c(O)nc3ccccc32)[C@@H]1O` returned an EC25 in the test filed under Rattus norvegicus [1] of 11.7 µM.
`CC(=O)c1cccc(N/C(=N/[C@@H]2c3cc(C#N)ccc3OC(C)(C)[C@H]2O)NC#N)c1`: the IC50 in the test listed under Rattus norvegicus [3] was determined as 8.4 µM.
As for `COc1ccc(N/C(=N/[C@@H]2c3cc(C#N)ccc3OC(C)(C)[C@H]2O)NC#N)cc1`, the EC25 in the test filed under Rattus norvegicus [1] was 5.3 µM. In addition, in the test filed under Rattus norvegicus [2], the Ratio was determined as 0.16. For the same compound, half-maximal inhibition in the test listed under Rattus norvegicus [3] (IC50) required 32.5 µM.
`CC1(C)Oc2ccc(C#N)cc2[C@@H](/N=C(\NC#N)Nc2ccc(C(=O)O)cc2)[C@@H]1O` had an IC50 in the test filed under Rattus norvegicus [3] above 100 µM.
As to `CC1(C)Oc2ccc(C#N)cc2[C@@H](NC(=O)NCc2ccccc2)[C@@H]1O`, the EC25 in the test filed under Rattus norvegicus [1] was above 30 µM. Moreover, in the test listed under Rattus norvegicus [3], half-maximal inhibition (IC50) required 5.6 µM.
In the test filed under Rattus norvegicus [3], `COC(=O)c1ccc(N/C(=N/[C@@H]2c3cc(C#N)ccc3OC(C)(C)[C@H]2O)NC#N)cc1` had an IC50 of 18.4 µM.
Compound `CC1(C)Oc2ccc(C#N)cc2[C@@H](/N=C(\NC#N)Oc2ccccc2)[C@@H]1O` displayed an EC25 in the test listed under Rattus norvegicus [1] of 68.8 µM. This compound also came in with an IC50 in the test filed under Rattus norvegicus [3] above 100 µM.
For the compound `CC1(C)Oc2ccc(C#N)cc2[C@@H](/N=C(\NC#N)NCc2ccccc2)[C@@H]1O`, the EC25 in the test listed under Rattus norvegicus [1] was above 30 µM. Moreover, the IC50 in the test filed under Rattus norvegicus [3] worked out at 2.4 µM.
In turn, `CC1(C)Oc2ccc(C#N)cc2[C@@H](/N=C(\NC#N)Nc2ccc3c(c2)CCC3)[C@@H]1O` came in with an EC25 in the test filed under Rattus norvegicus [1] of 3.5 µM. Further, in the test listed under Rattus norvegicus [2], the Ratio was 0.08. The IC50 in the test listed under Rattus norvegicus [3] is 41.3 µM.
On the same counts, the results for `CC1(C)Oc2ccc(C#N)cc2[C@@H](NC(=O)Nc2cccnc2)[C@@H]1O` are 4.2 µM, 8.4 and 0.5 µM.
Turning to `Cc1ccc(N/C(=N/[C@@H]2c3cc(C#N)ccc3OC(C)(C)[C@H]2O)NC#N)cc1C`, in the test filed under Rattus norvegicus [1], the EC25 is 2.5 µM. For the same compound, the Ratio in the test filed under Rattus norvegicus [2] is given as 0.49. In the test listed under Rattus norvegicus [3], this compound had an IC50 of 5.1 µM.
Consider `CC1(C)Oc2ccc(C#N)cc2[C@@H](/N=C(\NC#N)Nc2ccc(Cl)c(F)c2)[C@@H]1O`, for which the IC50 in the test listed under Rattus norvegicus [3] was 1.66 µM.
Compound `CC1(C)Oc2ccc(C#N)cc2[C@@H](/N=C(\NC#N)Nc2ccc(Cl)c(Cl)c2)[C@@H]1O` came in with an EC25 in the test filed under Rattus norvegicus [1] of 12.9 µM. In addition, the Ratio in the test listed under Rattus norvegicus [2] is on record as 2.8. In addition, the IC50 in the test filed under Rattus norvegicus [3] was found to be 4.6 µM.
In the test listed under Rattus norvegicus [1], `CC1(C)Oc2ccc(C#N)cc2[C@@H](NC(=O)Nc2ccncc2)[C@@H]1O` came in with an Increase of 1%. In addition, in the test filed under Rattus norvegicus [3], half-maximal inhibition (IC50) required 8.5 µM.
For the compound `CCC(C)(C)/N=C(\NC#N)N[C@@H]1c2cc(C#N)ccc2OC(C)(C)[C@H]1O`, the Ratio in the test filed under Rattus norvegicus [2] is 0.7.
With `CC1(C)Oc2ccc(C#N)cc2[C@@H](/N=C(\NC#N)Nc2ccc(C(F)(F)F)cc2)[C@@H]1O`, in the test filed under Rattus norvegicus [2], the Ratio is on record as 1.4.
In the test filed under Rattus norvegicus [1], `CC1(C)Oc2ccc(C#N)cc2[C@@H](NC(=O)Cc2ccccc2)[C@@H]1O` yielded a concentration for an effect of 25% (EC25) of 22.2 µM. In addition, the Ratio in the test filed under Rattus norvegicus [2] was 12.3. This compound came in with an IC50 in the test filed under Rattus norvegicus [3] of 1.8 µM.
In the test listed under Rattus norvegicus [3], `CSc1ccc(N/C(=N/[C@@H]2c3cc(C#N)ccc3OC(C)(C)[C@H]2O)NC#N)cc1` yielded an IC50 of 6.3 µM.
The compound `CC1(C)Oc2ccc(C#N)cc2[C@@H](NC(=O)Nc2ccccn2)[C@@H]1O` gave an EC25 in the test listed under Rattus norvegicus [1] of 2.6 µM. Further, the Ratio in the test filed under Rattus norvegicus [2] is reported as 5.9. Also, in the test filed under Rattus norvegicus [3], the concentration for half-maximal inhibition (IC50) was 0.44 µM.
The compound `CC1(C)Oc2ccc(C#N)cc2[C@@H](/N=C(\NC#N)Nc2cccc(C(=O)O)c2)[C@@H]1O` returned an IC50 in the test listed under Rattus norvegicus [3] above 100 µM.
Consider `CC1(C)Oc2ccc(C#N)cc2[C@@H](/N=C(\NC#N)Nc2cccc(Cl)c2)[C@@H]1O`, for which, in the test filed under Rattus norvegicus [1], the EC25 was found to be 1.4 µM. Besides, the Ratio in the test filed under Rattus norvegicus [2] was found to be 2.3. The compound further had a 50% inhibitory concentration (IC50) in the test listed under Rattus norvegicus [3] of 0.6 µM.
On the same counts, the results for `CC1(C)Oc2ccc(C#N)cc2[C@@H](/N=C(\NC#N)Nc2ccc([N+](=O)[O-])cc2)[C@@H]1O` are 6.2 µM, 20.6 and 0.3 µM.
On the same counts, the results for `CC1(C)Oc2ccc(C#N)cc2[C@@H](/N=C(\NC#N)Nc2cccc([N+](=O)[O-])c2)[C@@H]1O` are 5 µM, 7.5 and 0.67 µM.
On the same counts, the results for `CC1(C)Oc2ccc(C#N)cc2[C@@H](NC(=O)c2ccccc2)[C@@H]1O` are 11.8 µM, 393 and 0.03 µM.
As for `COC(=O)c1cn([C@@H]2c3cc(C#N)ccc3OC(C)(C)[C@H]2O)c2ccccc12`, the EC25 in the test filed under Rattus norvegicus [1] was 3.2 µM.
Turning to `CC1(C)Oc2ccc(C#N)cc2[C@@H](N2CCN(c3ccccc3)C2=O)[C@@H]1O`, the concentration for an effect of 25% (EC25) in the test filed under Rattus norvegicus [1] is 10 µM. In the test listed under Rattus norvegicus [2], the Ratio is 0.42. Besides, in the test listed under Rattus norvegicus [3], 23.7 µM corresponded to half-maximal inhibition (IC50).
`CC1(C)Oc2ccc(C#N)cc2[C@@H](/N=C(\NC#N)Sc2ccccc2)[C@@H]1O`: the EC25 in the test listed under Rattus norvegicus [1] was above 30 µM. Besides, in the test listed under Rattus norvegicus [3], 4.9 µM corresponded to half-maximal inhibition (IC50).
Regarding `CSc1cccc(N/C(=N/[C@@H]2c3cc(C#N)ccc3OC(C)(C)[C@H]2O)NC#N)c1`, the EC25 in the test filed under Rattus norvegicus [1] is 8.2 µM. In the test listed under Rattus norvegicus [2], the Ratio was determined as 5.6. The compound also yielded an IC50 in the test filed under Rattus norvegicus [3] of 1.4 µM.
As for `COC(=O)c1cc2ccccc2n1[C@@H]1c2cc(C#N)ccc2OC(C)(C)[C@H]1O`, in the test listed under Rattus norvegicus [1], the concentration for an effect of 25% (EC25) was 8.1 µM.
Turning to `C/N=C(\NC#N)N[C@@H]1c2cc(C#N)ccc2OC(C)(C)[C@H]1O`, the EC25 in the test filed under Rattus norvegicus [1] was 13.3 µM. Also, the Ratio in the test filed under Rattus norvegicus [2] stood at 66.5.
For the compound `CC1(C)Oc2ccc(C#N)cc2[C@@H](n2cc(C#N)c3ccccc32)[C@@H]1O`, the EC25 in the test listed under Rattus norvegicus [1] stood at 25.5 µM. Further, the Ratio in the test filed under Rattus norvegicus [2] is listed as 11.5. The compound further yielded an IC50 in the test filed under Rattus norvegicus [3] of 2.2 µM.
The compound `CC1(C)Oc2ccc(C#N)cc2[C@@H](/N=C(\NC#N)NNc2ccccc2)[C@@H]1O` yielded an Activity in the test listed under Rattus norvegicus [4] of 4%. The IC50 in the test listed under Rattus norvegicus [3] is 3.5 µM.
Take `CC1(C)Oc2ccc(C#N)cc2[C@@H](/N=C(\NC#N)Nc2ccc(Cl)cc2)[C@@H]1O`: the Ratio in the test listed under Rattus norvegicus [2] was determined as 1.4.
In the test listed under Rattus norvegicus [1], `CC1(C)Oc2ccc(C#N)cc2[C@@H](/N=C(\NC#N)Nc2ccccc2)[C@@H]1O` (stereo in doubt; 3) had an EC25 of 11 µM. Besides, the Ratio in the test listed under Rattus norvegicus [2] is 7.9.
On the same counts, the results for `CC1(C)Oc2ccc(C#N)cc2[C@@H](/N=C(\NC#N)Nc2ccccc2)[C@@H]1O` (stereo in doubt; 22) are 6.1 µM and 4.7.
As to `CC1(C)Oc2ccc(C#N)cc2[C@@H](N2CCCC2=O)[C@@H]1O` [CROMAKALIM], the Ratio in the test filed under Rattus norvegicus [2] stood at 278.1.
